Experiments:
[1] = Dissociation constant, pKa of the compound; type: physicochemical
[2] = Lipophilicity, log D of the compound at pH 7.4; type: physicochemical; conditions: buffer
[3] = Intrinsic clearance in human liver microsomes at 1 mg/ml; type: ADME, Microsome; conditions: read-out: CLH
Method in brief: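 Compound incubated 45 min at 37 °C with human liver microsomes at 1 mg/mL. CLint is taken from the rate of parent disappearance.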

CYP2D6 = CYP2D6 (Homo sapiens, UniProt P10635); test: Time dependent inhibition of human recombinant CYP2D6 coexpressed in Escherichia coli at 50 uM using bufuralol as probe; type: ADME
Chain of CYP2D6 (P10635 whole entry): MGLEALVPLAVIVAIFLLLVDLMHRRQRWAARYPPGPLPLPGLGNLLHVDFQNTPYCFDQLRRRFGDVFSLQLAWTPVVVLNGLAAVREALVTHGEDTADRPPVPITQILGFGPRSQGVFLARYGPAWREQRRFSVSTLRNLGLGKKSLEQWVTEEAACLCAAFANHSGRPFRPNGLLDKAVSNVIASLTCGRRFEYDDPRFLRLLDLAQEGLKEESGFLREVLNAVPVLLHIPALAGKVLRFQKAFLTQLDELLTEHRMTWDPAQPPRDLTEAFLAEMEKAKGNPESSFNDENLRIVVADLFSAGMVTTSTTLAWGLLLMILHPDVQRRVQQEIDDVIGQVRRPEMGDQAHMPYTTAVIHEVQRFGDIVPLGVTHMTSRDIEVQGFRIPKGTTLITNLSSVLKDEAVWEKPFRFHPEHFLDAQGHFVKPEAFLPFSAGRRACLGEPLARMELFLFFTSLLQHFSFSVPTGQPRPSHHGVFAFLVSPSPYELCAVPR
Method in brief: (§1)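 Time-dependent inhibition of human recombinant P450s. Compound is preincubated 30 min at 37 °C with and without NADPH, then percent inhibition is read. Run at 10 and 50 μM, with the 50 μM value reported.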

Cytochrome P450 1A2 [4] = biological target: T1, Cytochrome P450 1A2 (Homo sapiens, UniProt P05177); test: Activity of human recombinant CYP1A2 assessed as enzyme contribution towards compound metabolism at 37 degC; type: ADME
T1 sequence (P05177 whole entry): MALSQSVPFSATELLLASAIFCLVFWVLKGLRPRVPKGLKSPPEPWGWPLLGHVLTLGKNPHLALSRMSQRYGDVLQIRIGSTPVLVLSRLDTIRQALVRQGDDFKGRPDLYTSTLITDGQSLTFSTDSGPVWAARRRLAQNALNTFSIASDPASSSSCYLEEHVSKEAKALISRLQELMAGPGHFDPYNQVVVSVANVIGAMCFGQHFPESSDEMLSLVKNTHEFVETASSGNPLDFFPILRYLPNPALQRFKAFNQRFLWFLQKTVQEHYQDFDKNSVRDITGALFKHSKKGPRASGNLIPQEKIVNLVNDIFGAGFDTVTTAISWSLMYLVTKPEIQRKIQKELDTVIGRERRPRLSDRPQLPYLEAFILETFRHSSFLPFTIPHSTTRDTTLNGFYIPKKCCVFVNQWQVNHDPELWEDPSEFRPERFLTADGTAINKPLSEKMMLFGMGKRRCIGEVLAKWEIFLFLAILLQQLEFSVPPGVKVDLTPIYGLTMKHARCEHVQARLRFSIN
Method in brief: (§2)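 CYP reaction phenotyping with human recombinant P450 isoforms at 37 °C. Each isoform's share of compound metabolism is given as percent contribution relative to the other isoforms in the test.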

CYP1A2 = biological target: T2, CYP1A2 (Homo sapiens, UniProt P05177); test: Time dependent inhibition of human recombinant CYP1A2 coexpressed in Escherichia coli at 50 uM using phenacetin as probe; type: ADME; method in brief: as §1
T2 sequence (P05177 whole entry): T1 sequence (P05177 whole entry)

Cytochrome P450 2C19 [5] = biological target: T3, Cytochrome P450 2C19 (Homo sapiens, UniProt P33261); test: Inhibition of human recombinant CYP2C19 coexpressed in Escherichia coli; type: ADME
T3 sequence (P33261 whole entry, canonical isoform): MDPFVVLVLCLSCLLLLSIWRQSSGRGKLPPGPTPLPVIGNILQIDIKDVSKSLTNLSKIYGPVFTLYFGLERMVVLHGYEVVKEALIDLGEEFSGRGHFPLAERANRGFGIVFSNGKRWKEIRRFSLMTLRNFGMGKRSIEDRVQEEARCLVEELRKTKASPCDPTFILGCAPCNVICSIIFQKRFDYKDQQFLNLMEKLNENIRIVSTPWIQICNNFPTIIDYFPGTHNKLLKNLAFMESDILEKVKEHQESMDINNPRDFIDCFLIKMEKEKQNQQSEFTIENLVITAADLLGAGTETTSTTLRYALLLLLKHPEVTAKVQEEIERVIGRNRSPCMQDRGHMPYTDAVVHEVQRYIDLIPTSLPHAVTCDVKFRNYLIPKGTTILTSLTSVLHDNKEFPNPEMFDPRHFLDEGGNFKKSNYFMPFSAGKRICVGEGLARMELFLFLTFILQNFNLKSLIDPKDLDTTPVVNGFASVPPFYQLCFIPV
Method in brief: (§3)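 Human recombinant cytochrome P450s at 37 °C. Read-out is inhibition of metabolic degradation of each isoform's substrate. Percent inhibition is measured at five test concentrations and converted to IC50.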

Cytochrome P450 1A2 [6] = biological target: T1, Cytochrome P450 1A2; test: Inhibition of human recombinant CYP1A2 coexpressed in Escherichia coli using phenacetin as probe; type: ADME; method in brief: as §3
Cytochrome P450 2C8 [7] = biological target: T4, Cytochrome P450 2C8 (Homo sapiens, UniProt P10632); test: Inhibition of human recombinant CYP2C8 coexpressed in Escherichia coli; type: ADME; method in brief: as §3
T4 sequence (P10632 whole entry): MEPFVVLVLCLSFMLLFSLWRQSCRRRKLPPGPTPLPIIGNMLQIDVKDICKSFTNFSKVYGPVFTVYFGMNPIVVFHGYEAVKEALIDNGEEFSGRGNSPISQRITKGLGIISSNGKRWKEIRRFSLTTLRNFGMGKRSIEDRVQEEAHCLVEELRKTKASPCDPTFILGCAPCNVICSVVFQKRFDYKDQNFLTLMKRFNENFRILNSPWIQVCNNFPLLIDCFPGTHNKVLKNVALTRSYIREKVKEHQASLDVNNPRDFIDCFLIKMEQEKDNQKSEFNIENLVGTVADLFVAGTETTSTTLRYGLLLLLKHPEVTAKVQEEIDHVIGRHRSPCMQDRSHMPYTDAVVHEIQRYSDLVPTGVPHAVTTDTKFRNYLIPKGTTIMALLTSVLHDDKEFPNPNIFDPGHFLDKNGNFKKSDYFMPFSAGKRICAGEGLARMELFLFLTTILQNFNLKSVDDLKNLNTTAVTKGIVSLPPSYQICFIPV

Cytochrome P450 3A4 [8] = biological target: T5, Cytochrome P450 3A4 (Homo sapiens, UniProt P08684); test: Activity of human recombinant CYP3A4 assessed as enzyme contribution towards compound metabolism at 37 degC; type: ADME; parameters: concentration or dose not given beside the values; method in brief: as §2
T5 sequence (P08684 whole entry): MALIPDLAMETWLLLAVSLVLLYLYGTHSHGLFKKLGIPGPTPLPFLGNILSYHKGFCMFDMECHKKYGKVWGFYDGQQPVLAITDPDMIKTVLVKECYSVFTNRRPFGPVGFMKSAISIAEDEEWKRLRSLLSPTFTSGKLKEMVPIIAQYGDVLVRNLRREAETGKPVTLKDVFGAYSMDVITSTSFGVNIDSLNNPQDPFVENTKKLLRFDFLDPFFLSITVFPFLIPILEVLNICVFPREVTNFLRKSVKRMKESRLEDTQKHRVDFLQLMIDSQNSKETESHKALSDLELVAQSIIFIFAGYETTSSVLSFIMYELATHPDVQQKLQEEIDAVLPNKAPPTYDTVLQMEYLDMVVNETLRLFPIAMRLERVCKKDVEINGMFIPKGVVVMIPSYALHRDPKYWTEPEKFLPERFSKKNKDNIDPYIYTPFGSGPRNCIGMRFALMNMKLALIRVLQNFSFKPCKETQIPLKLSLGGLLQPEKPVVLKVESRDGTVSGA

Cytochrome P450 2D6 [9] = biological target: T6, Cytochrome P450 2D6 (Homo sapiens, UniProt P10635); test: Inhibition of human recombinant CYP2D6 coexpressed in Escherichia coli; type: ADME; method in brief: as §3
T6 sequence (P10635 whole entry): as the sequence (P10635 whole entry) above

Cytochrome P450 2C19 [10] = biological target: T3, Cytochrome P450 2C19; test: Activity of human recombinant CYP2C19 assessed as enzyme contribution towards compound metabolism at 37 degC; type: ADME; method in brief: as §2
Cytochrome P450 2C9 [11] = biological target: T7, Cytochrome P450 2C9 (Homo sapiens, UniProt P11712); test: Activity of human recombinant CYP2C9 assessed as enzyme contribution towards compound metabolism at 37 degC; type: ADME; method in brief: as §2
T7 sequence (P11712 whole entry): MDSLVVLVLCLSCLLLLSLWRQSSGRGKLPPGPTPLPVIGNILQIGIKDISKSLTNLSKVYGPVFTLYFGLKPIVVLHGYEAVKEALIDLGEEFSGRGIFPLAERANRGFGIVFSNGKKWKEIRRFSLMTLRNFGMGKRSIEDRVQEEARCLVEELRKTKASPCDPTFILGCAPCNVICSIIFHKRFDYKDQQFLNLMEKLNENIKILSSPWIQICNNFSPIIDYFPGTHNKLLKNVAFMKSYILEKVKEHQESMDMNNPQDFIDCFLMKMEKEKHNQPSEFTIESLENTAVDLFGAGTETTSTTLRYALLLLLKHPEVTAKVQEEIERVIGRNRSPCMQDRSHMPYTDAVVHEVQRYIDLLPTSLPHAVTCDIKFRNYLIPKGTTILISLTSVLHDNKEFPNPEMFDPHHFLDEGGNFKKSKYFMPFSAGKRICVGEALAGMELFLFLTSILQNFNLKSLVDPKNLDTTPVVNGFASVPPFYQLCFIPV

CYP2C19 = CYP2C19 (Homo sapiens, UniProt P33261); test: Time dependent inhibition of human recombinant CYP2C19 coexpressed in Escherichia coli at 50 uM using mephenytoin as probe; type: ADME; method in brief: as §1
Chain of CYP2C19 (P33261 whole entry): as the sequence (P33261 whole entry, canonical isoform) above

CYP3A4 = CYP3A4 (Homo sapiens, UniProt P08684); test: Time dependent inhibition of human recombinant CYP3A4 coexpressed in Escherichia coli at 50 uM using midazolam as probe; type: ADME; method in brief: as §1
Chain of CYP3A4 (P08684 whole entry): as the sequence (P08684 whole entry) above

CYP2C8 = biological target: T8, CYP2C8 (Homo sapiens, UniProt P10632); test: Time dependent inhibition of human recombinant CYP2C8 coexpressed in Escherichia coli at 50 uM using amodiaquine as probe; type: ADME; method in brief: as §1
T8 sequence (P10632 whole entry): T4 sequence (P10632 whole entry)

CYP2C9 = CYP2C9 (Homo sapiens, UniProt P11712); test: Time dependent inhibition of human recombinant CYP2C9 coexpressed in Escherichia coli at 50 uM using diclofenac as probe; type: ADME; method in brief: as §1
Chain of CYP2C9 (P11712 whole entry): as the sequence (P11712 whole entry) above

Cytochrome P450 3A4 [12] = biological target: T5, Cytochrome P450 3A4; test: Inhibition of human recombinant CYP3A4 coexpressed in Escherichia coli; type: ADME; method in brief: as §3
Cytochrome P450 2C9 [13] = biological target: T7, Cytochrome P450 2C9; test: Inhibition of human recombinant CYP2C9 coexpressed in Escherichia coli; type: ADME; method in brief: as §3
Cytochrome P450 2C8 [14] = biological target: T4, Cytochrome P450 2C8; test: Activity of human recombinant CYP2C8 assessed as enzyme contribution towards compound metabolism at 37 degC; type: ADME; method in brief: as §2
Cytochrome P450 2D6 [15] = biological target: T6, Cytochrome P450 2D6; test: Activity of human recombinant CYP2D6 assessed as enzyme contribution towards compound metabolism at 37 degC; type: ADME; method in brief: as §2

Compound | pKa [1] | microsomal CLint [3] [µL/min/mg] | inhibition at 50 µM (CYP2D6) [%] | Activity (Cytochrome P450 1A2 [4]) [%] | inhibition at 50 µM (CYP1A2) [%] | IC50 (Cytochrome P450 2C19 [5]) [µM] | IC50 (Cytochrome P450 1A2 [6]) [µM] | IC50 (Cytochrome P450 2C8 [7]) [µM] | Activity (Cytochrome P450 3A4 [8]) [%] | IC50 (Cytochrome P450 2D6 [9]) [µM] | Activity (Cytochrome P450 2C19 [10]) [%] | CYP isoform contribution to compound metabolism (Cytochrome P450 2C9 [11]) [%] | inhibition at 50 µM (CYP2C19) [%] | inhibition at 50 µM (CYP3A4) [%] | inhibition at 50 µM (CYP2C8) [%] | inhibition at 50 µM (CYP2C9) [%] | IC50 (Cytochrome P450 3A4 [12]) [µM] | IC50 (Cytochrome P450 2C9 [13]) [µM] | Activity (Cytochrome P450 2C8 [14]) [%] | Activity (Cytochrome P450 2D6 [15]) [%] | further results
CCOC(=O)N1CCN(Cc2nc(-c3cccc(Cl)c3)no2)CC1 | 3.4 |  |  |  |  |  |  |  |  |  |  |  |  |  |  |  |  |  |  |  | logD [2]: 4.8
CCOC(=O)N1CCN(Cc2nnc(-c3cccc(Cl)c3)o2)CC1 | 3.5 |  |  |  |  |  |  |  |  |  |  |  |  |  |  |  |  |  |  |  | logD [2]: 3.3
O=C(NCc1ccncc1)c1nnc(CS(=O)(=O)c2ccccc2)o1 |  | < 5 | < 11 | 0 | < 10 | 9.8 | > 20 | > 20 | 0 | 5.7 | 0 | 0 | < 12 | < 7 | < 14 | < 19 | > 20 | 1.7 | 0 | 100 | 
Clc1cc(-c2nc(CSc3nnc(-c4ccncc4)n3C3CC3)no2)ccn1 |  | > 300 | < 11 | 0.2 | < 10 | > 20 | > 20 | > 20 | 99.5 | > 20 | 0.1 | 0 | < 12 | 30 | < 14 | < 19 | 14.2 | > 20 | 0.2 | 0 | 
c1cc(-c2nnc(C3CCCCC3)o2)ccn1 |  | 17 | < 11 | 68.5 | < 10 | 1.3 | > 20 | > 20 | 11.7 | > 20 | 14.8 | 2.4 | 13 | < 7 | < 14 | < 19 | > 20 | > 20 | 1.5 | 1.1 | 
CCOC(=O)N1CCN(Cc2nnc(-c3cc(Cl)ccc3F)o2)CC1 | 3.5 |  |  |  |  |  |  |  |  |  |  |  |  |  |  |  |  |  |  |  | logD [2]: 3.2
Clc1cc(-c2nnc(CSc3nnc(-c4ccncc4)n3C3CC3)o2)ccn1 |  | 8 | < 11 | 0 | < 10 | > 20 | > 20 | > 20 | 100 | > 20 | 0 | 0 | < 12 | < 7 | < 14 | < 19 | > 20 | > 20 | 0 | 0 | 
O=C(NC1CCCCC1)c1nnc(CS(=O)(=O)c2ccccc2)o1 |  | < 5 | < 9 | 0 | < 7 | > 20 | > 20 | > 20 | 52.2 | > 20 | 45.4 | 0 | < 12 | < 7 | < 13 | < 19 | > 20 | > 20 | 0 | 2.4 | 
c1ccc(CN2CCN(Cc3nc(-c4ccccc4)no3)CC2)cc1 | 6.7 | 9 | < 9 | 1.5 | < 7 | > 20 | > 20 | > 20 | 92.1 | 10.2 | 2.2 | 1 | < 12 | 9 | < 13 | < 19 | > 20 |  | 0.9 | 2.3 | logD [2]: 5.1
